Results taken from ChEMBL document CHEMBL4043282, “Discovery of the First Potent, Selective, and Orally Bioavailable Signal Peptide Peptidase-Like 2a (SPPL2a) Inhibitor Displaying Pronounced Immunomodulatory Effects In Vivo” (J Med Chem, 2018).
Calls of active or inactive are those of the source. The rule behind the calls is not given here.

Columns and labels:
[1] = molecular target: T1, Signal peptide peptidase-like 2A (Mus musculus, UniProt Q9JJF9); test: Inhibition of mouse SPPL2a in A20 cells assessed as CD74/p8 accumulation by flow cytometry; type: cell-based
T1 sequence (Q9JJF9 whole entry): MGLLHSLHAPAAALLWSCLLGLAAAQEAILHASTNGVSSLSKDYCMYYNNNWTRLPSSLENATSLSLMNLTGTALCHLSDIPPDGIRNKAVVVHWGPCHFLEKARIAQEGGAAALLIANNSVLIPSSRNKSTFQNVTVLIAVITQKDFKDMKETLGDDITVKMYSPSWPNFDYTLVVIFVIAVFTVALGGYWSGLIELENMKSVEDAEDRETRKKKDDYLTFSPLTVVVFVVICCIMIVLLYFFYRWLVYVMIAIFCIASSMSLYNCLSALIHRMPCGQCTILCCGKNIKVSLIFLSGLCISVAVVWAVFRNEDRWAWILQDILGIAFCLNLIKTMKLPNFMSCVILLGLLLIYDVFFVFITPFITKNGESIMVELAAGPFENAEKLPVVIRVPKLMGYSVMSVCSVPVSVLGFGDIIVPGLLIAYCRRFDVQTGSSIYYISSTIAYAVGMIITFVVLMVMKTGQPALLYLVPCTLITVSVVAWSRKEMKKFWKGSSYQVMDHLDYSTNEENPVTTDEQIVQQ

Mus musculus [2] = test: Immunomodulatory activity in mouse assessed as reduction in myloid dendritic cells in splenocyte administered via oral gavage bid at 8 and 16 hrs dosing interval between first and second dose respectively for 11 days measured 16 hrs post last dose on day 12 by B220 staining based flow cytometry; type: functional, cell-based
Mus musculus [3] = test: Immunomodulatory activity in mouse assessed as reduction in total B cells in splenocyte administered via oral gavage bid at 8 and 16 hrs dosing interval between first and second dose respectively for 11 days measured 16 hrs post last dose on day 12 by B220 staining based flow cytometry; type: functional, cell-based
[4] = Oral bioavailability in Balb/c mouse by LC/MS/MS analysis; type: ADME, organism-based; details: in vivo
[5] = molecular target: T2, Signal peptide peptidase-like 2A (Homo sapiens, UniProt Q8TCT8); test: Inhibition of human SPPL2a expressed in HEK293 cells using GAL4-VP16 fusedTNFalpha (1 to 76)-NTF as substrate after 24 hrs by Bright-Glo luciferase reporter gene assay; type: cell-based
T2 sequence (Q8TCT8 whole entry): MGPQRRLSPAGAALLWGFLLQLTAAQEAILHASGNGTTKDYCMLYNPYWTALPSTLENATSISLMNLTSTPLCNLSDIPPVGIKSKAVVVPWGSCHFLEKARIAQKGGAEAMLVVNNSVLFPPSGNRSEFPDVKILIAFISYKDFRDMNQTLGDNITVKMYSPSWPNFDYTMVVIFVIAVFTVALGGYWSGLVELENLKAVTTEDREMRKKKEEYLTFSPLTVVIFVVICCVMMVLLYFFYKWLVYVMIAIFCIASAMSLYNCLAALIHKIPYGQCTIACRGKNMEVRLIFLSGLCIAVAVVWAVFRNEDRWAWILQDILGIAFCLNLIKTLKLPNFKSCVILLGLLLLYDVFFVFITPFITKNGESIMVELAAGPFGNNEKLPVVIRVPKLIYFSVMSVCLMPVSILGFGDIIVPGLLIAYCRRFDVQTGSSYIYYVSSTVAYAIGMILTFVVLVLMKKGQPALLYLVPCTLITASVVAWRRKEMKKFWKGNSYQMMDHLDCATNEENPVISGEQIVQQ
How it was run: (§1)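 HEK293 cells transiently transfected with human SPPL2a, VP16-TNFα(aa1-76)-NTF substrate and Gal4-luciferase reporter (SPPL2a), or human Notch1-VP16-Gal4 plus Gal4-luciferase reporter relying on endogenous γ-secretase.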

[6] = Total concentration in Lewis rat blood at 3 mg/kg, po bid after 24 hrs by LC/MS/MS analysis; type: ADME, organism-based; details: read-out: Drug uptake
[7] = Drug uptake in Lewis rat spleen at 30 mg/kg, po bid after 24 hrs by LC/MS/MS analysis; type: ADME, organism-based; details: read-out: Drug uptake
[8] = Clearance in Balb/c mouse at 5 mg/kg, iv by LC/MS/MS analysis; type: ADME, organism-based; details: in vivo
[9] = molecular target: T2, Signal peptide peptidase-like 2A; test: Inhibition of human SPPL2a expressed in human U2OS cells using EGFP-labeled TNFalpha (1 to 76 residues) NTF as substrate after 24 hrs by Hoechst staining based high content imaging analysis; type: cell-based
How it was run: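 Stable U-2 OS lines expressing human SPPL2a, SPPL2b or SPP constitutively (mouse SPPL2a line analogous, mouse TNFα(aa1-77)-NTF-EGFP-NLS) with doxycycline-inducible EGFP substrate. 3000 cells/well, 3−4 h, then 11-point inhibitor 100 μM to 1 nM, 0.9% DMSO, 5 μg/mL doxycycline, 24 h 37 °C. PFA fixed, Hoechst nuclei; nuclear minus cytoplasmic EGFP intensity; inhibition vs 0.5 μM reference and DMSO; IC50 by nonlinear regression.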

Mus musculus [10] = test: Dose normalized AUC in po dosed Balb/c mouse by LC/MS/MS analysis; type: ADME, organism-based; details: in vivo
[11] = Inhibition of human gamma-secretase expressed in HEK293 cells using Notch1-VP16-Gal4 as substrate after 24 hrs by Bright-Glo luciferase reporter gene assay; type: cell-based; details: HEK293, 24 h; how it was run: as §1
Mus musculus [12] = test: In vivo inhibition of SPPL2a in mouse assessed as accumulation of CD74/p8 in splenocyte lysate at 10 mg/kg administered via oral gavage as single dose measured 16 hrs post dose by Western blot method relative to control; type: functional
How it was run: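 Mice gavaged in 0.5% MC:0.5% Tween or PEG:D5W 3:1. Spleens dissociated, red cells lysed with ACK, 1 × 10^6 cells lysed with protease inhibitors; 18 μg lysate on 10% gel, blotted, CD74 full length and p8 detected with rat anti-mouse CD74 In-1 and Alexa488 anti-rat IgG, LiCor scan; p8/full-length ratio expressed as percent of reference compound ratio.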

[13] = Selectivity ratio of IC50 for human gamma-secretase expressed in HEK293 cells to IC50 for human SPPL2a expressed in HEK293 cells
How it was run: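 HEK293 transiently transfected: SPPL2a arm with human SPPL2a, VP16-TNFα(aa1-76)-NTF and Gal4-luciferase; γ-secretase arm with human Notch1-VP16-Gal4 plus reporter (endogenous γ-secretase). Compound added 3 h after plating, 10 μM–0.3 nM final, triplicate, 24 h at 37 °C; luminescence read. IC50 from concentration vs normalised luminescence; ratio of the two IC50s.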

[14] = Total plasma concentration in mouse at 10 mg/kg, po administered as single dose after 4 hrs by LC/MS/MS analysis; type: ADME, organism-based
Mus musculus [15] = test: In vivo inhibition of SPPL2a in mouse assessed as increase in CD74/p8 accumulation in splenocytes at 100 mg/kg, po administered as single dose measured after 4 hrs by Western blot method; type: functional, organism-based
[16] = Drug uptake in mouse spleen at 10 mg/kg, po administered as single dose after 4 hrs by LC/MS/MS analysis; type: ADME, organism-based; details: read-out: Drug uptake

Compound	IC50 [1] [nM]	Activity (Mus musculus [2])	Activity (Mus musculus [3])	bioavailability [4] [%]	IC50 [5] [nM]	concentration at 24 h [6] [nM]	concentration at 24 h [7] [µM]	clearance [8] [mL/min/kg]	IC50 [9] [nM]	AUC/dose (Mus musculus [10]) [nM·h]	IC50 [11] [µM]	inhibition in vivo at 10 mg/kg (Mus musculus [12]) [%]	Ratio IC50 [13]	concentration at 4 h [14] [nM]	Activity (Mus musculus [15])	concentration at 4 h [16] [nM]
Cc1ncc(F)cc1NC(=O)C[C@H](C(=O)N[C@@H]1C(=O)N2CC3(CC3)CN2C(=O)c2ccccc21)C1CC1	137	Dose-dependent effect	Dose-dependent effect	94	77	231	4.45	5	160	6071	6.1	50	–	–	–	–
Cc1ccccc1NC(=O)C[C@@H](C)C(=O)N[C@@H]1C(=O)N2CCCN2Cc2ccccc21	370	–	–	100	35	–	–	46	–	908	1.86	–	52	57	Active	127
